Assay results: ChEMBL document CHEMBL4043093, “2-Oxo-3, 4-dihydropyrimido[4, 5-d]pyrimidinyl derivatives as new irreversible pan fibroblast growth factor receptor (FGFR) inhibitors” (Eur J Med Chem, 2017)

What was measured:
[1] = target: Vascular endothelial growth factor receptor 1 (Homo sapiens) (UniProt P17948); test: Inhibition of wild-type human partial length FLT1 (R781 to F1239 residues) expressed in Escherichia coli BL21 assessed as residual activity at 1000 nM after 30 mins by Kinomescan method relative to control
[2] = target: Phosphatidylinositol 5-phosphate 4-kinase type-2 beta (Homo sapiens) (UniProt P78356); test: Inhibition of wild-type human full length PIP5K2B (M1 to T416 residues) expressed in Escherichia coli BL21 assessed as residual activity at 1000 nM after 30 mins by Kinomescan method relative to control
Chain of Phosphatidylinositol 5-phosphate 4-kinase type-2 beta (Homo sapiens) (P78356 whole entry, the tested form may be a part): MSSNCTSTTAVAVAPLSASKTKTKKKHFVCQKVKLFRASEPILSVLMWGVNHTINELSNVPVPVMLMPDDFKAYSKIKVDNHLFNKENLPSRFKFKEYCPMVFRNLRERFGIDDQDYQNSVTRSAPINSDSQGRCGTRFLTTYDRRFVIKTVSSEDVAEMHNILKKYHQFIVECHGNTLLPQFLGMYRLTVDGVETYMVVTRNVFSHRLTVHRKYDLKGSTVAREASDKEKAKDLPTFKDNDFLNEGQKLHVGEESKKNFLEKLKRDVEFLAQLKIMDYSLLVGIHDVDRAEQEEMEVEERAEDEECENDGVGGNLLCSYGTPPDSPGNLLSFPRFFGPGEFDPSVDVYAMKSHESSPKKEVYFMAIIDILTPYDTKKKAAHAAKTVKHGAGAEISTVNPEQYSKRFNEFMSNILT
How it was run: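 Single-concentration screen at 1 µM against a 456-kinase panel (KINOMEscan). Read-out is Percent Control for each kinase. Across the 403 non-mutant kinases, an S(35) selectivity score was derived as the fraction of kinases with Percent Control < 35.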

[3] = system: Epidermal growth factor receptor (Homo sapiens), P00533 [G719C]; test: Inhibition of human partial length EGFR G719C mutant (R669 to V1011 residues) expressed in Escherichia coli BL21 assessed as residual activity at 1000 nM after 30 mins by Kinomescan method relative to control
How it was run: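 KINOMEscan binding panel of 456 kinases, with the test compound at a single concentration of 1 µM. Read-out is Percent Control.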

[4] = system: Mycobacterium tuberculosis; test: Inhibition of wild-type Mycobacterium tuberculosis partial length PKNB (M1 to G279 residues) expressed in HEK293 cells assessed as residual activity at 1000 nM after 30 mins by Kinomescan method relative to control; assay type: cell-based
How it was run: (§1)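 Single-point screen at a fixed 1 µM, run within a 456-kinase DiscoveRx KINOMEscan panel. Each kinase's read-out is Percent Control, i.e. signal relative to a control without compound. Hits were scored by a Percent Control < 35 cut-off, and an S(35) selectivity score was calculated across the non-mutant kinases.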

[5] = target: Mitogen-activated protein kinase kinase kinase 15 (Homo sapiens) (UniProt Q6ZN16); test: Inhibition of wild-type human partial length MAP3K15 (T625 to L932 residues) expressed in HEK293 cells assessed as residual activity at 1000 nM after 30 mins by Kinomescan method relative to control; assay type: cell-based
Chain of Mitogen-activated protein kinase kinase kinase 15 (Homo sapiens) (Q6ZN16 whole entry, the tested form may be a part): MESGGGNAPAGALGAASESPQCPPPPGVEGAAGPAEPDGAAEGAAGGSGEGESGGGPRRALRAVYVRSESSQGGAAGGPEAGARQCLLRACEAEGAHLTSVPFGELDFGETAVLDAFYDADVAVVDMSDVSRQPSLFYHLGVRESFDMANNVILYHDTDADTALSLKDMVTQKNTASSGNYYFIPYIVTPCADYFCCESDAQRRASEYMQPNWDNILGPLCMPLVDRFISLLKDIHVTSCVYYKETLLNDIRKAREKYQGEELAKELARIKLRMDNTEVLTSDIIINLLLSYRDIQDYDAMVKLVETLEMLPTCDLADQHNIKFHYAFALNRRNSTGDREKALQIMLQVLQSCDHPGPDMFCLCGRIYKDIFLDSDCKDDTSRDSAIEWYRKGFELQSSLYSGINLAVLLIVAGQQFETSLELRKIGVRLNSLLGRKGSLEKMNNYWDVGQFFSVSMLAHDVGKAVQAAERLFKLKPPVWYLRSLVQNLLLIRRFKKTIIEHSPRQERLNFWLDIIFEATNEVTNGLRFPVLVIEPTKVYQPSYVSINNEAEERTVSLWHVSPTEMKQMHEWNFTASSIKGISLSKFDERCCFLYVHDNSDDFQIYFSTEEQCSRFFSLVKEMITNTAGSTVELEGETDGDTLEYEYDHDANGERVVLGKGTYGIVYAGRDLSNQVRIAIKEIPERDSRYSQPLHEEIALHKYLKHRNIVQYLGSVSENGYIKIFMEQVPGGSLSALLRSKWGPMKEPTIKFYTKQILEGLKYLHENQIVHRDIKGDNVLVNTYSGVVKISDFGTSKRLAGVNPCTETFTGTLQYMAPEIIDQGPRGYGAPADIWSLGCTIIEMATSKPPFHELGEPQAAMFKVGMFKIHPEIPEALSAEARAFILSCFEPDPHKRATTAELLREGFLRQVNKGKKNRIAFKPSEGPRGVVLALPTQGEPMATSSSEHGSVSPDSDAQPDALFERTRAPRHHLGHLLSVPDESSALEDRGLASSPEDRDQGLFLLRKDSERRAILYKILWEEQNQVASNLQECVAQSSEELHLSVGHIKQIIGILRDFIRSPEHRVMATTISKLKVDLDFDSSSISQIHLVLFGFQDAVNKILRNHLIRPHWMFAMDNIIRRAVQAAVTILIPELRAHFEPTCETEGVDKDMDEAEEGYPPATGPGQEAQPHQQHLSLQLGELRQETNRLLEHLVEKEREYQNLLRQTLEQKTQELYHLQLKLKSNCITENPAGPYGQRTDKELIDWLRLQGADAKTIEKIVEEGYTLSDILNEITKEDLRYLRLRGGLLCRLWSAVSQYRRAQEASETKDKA

[6] = target: Inhibitor of nuclear factor kappa-B kinase subunit alpha (Homo sapiens) (UniProt O15111); test: Inhibition of wild-type human full length IKK-alpha (M1 to E745 residues) expressed in HEK293 cells assessed as residual activity at 1000 nM after 30 mins by Kinomescan method relative to control; assay type: cell-based
How it was run: (§2)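 Single-concentration screen at 1 µM across a 456-kinase KINOMEscan panel. The read-out is Percent Control for each kinase.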

[7] = target: Tyrosine-protein kinase SYK (Homo sapiens) (UniProt P43405); test: Inhibition of wild-type human partial length SYK (D354 to N635 residues) expressed in Escherichia coli BL21 assessed as residual activity at 1000 nM after 30 mins by Kinomescan method relative to control
[8] = target: Dual specificity mitogen-activated protein kinase kinase 2 (Homo sapiens) (UniProt P36507); test: Inhibition of wild-type human full length MEK2 (M1 to V400 residues) expressed in HEK293 cells assessed as residual activity at 1000 nM after 30 mins by Kinomescan method relative to control; assay type: cell-based; how it was run: as §2
[9] = target: Mitogen-activated protein kinase 8 (Homo sapiens) (UniProt P45983); test: Inhibition of wild-type human full length JNK1 (M1 to Q384 residues) expressed in HEK293 cells assessed as residual activity at 1000 nM after 30 mins by Kinomescan method relative to control; assay type: cell-based; how it was run: as §2
Chain of Mitogen-activated protein kinase 8 (Homo sapiens) (P45983 whole entry, the tested form may be a part, canonical isoform): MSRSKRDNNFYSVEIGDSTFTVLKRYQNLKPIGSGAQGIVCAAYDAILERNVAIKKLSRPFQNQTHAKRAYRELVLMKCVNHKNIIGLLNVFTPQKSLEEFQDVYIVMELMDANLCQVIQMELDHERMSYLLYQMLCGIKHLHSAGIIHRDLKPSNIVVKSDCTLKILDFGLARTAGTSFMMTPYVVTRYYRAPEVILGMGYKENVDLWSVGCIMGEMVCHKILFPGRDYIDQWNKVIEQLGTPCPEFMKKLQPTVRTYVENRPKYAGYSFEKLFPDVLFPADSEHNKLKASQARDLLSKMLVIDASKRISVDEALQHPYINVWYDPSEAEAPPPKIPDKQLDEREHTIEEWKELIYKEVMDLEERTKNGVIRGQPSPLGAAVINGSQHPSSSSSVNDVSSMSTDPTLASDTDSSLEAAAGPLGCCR

[10] = target: Casein kinase I isoform alpha (Homo sapiens) (UniProt P48729); test: Inhibition of wild-type human partial length CSNK1A1 (M1 to L450 residues) expressed in HEK293 cells assessed as residual activity at 1000 nM after 30 mins by Kinomescan method relative to control; assay type: cell-based
Chain of Casein kinase I isoform alpha (Homo sapiens) (P48729 2-337 limits assumed): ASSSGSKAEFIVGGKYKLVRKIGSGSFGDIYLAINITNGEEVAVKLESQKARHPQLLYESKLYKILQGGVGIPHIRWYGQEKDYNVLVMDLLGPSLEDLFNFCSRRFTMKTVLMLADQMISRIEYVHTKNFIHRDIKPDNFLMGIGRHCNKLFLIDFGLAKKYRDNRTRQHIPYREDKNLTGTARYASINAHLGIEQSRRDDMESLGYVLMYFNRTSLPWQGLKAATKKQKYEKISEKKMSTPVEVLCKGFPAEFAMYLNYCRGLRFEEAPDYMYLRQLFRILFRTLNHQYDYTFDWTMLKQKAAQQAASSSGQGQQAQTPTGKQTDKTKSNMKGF

[11] = target: Cyclin-dependent kinase 16 (Homo sapiens) (UniProt Q00536); test: Inhibition of wild-type human partial length PCTK1 (G160 to A474 residues) expressed in HEK293 cells assessed as residual activity at 1000 nM after 30 mins by Kinomescan method relative to control; assay type: cell-based
[12] = target: Serine/threonine-protein kinase MRCK beta (Homo sapiens) (UniProt Q9Y5S2); test: Inhibition of wild-type human partial length MRCKB (L56 to S417 residues) expressed in Escherichia coli BL21 assessed as residual activity at 1000 nM after 30 mins by Kinomescan method relative to control
[13] = target: Dual specificity mitogen-activated protein kinase kinase 1 (Homo sapiens) (UniProt Q02750); test: Inhibition of wild-type human full length MEK1 (M1 to V393 residues) expressed in HEK293 cells assessed as residual activity at 1000 nM after 30 mins by Kinomescan method relative to control; assay type: cell-based; how it was run: as §2
[14] = target: Dual serine/threonine and tyrosine protein kinase (Homo sapiens) (UniProt Q6XUX3); test: Inhibition of wild-type human full length RIPK5 (M1 to T929 residues) expressed in HEK293 cells assessed as residual activity at 1000 nM after 30 mins by Kinomescan method relative to control; assay type: cell-based
Chain of Dual serine/threonine and tyrosine protein kinase (Homo sapiens) (Q6XUX3 whole entry, the tested form may be a part): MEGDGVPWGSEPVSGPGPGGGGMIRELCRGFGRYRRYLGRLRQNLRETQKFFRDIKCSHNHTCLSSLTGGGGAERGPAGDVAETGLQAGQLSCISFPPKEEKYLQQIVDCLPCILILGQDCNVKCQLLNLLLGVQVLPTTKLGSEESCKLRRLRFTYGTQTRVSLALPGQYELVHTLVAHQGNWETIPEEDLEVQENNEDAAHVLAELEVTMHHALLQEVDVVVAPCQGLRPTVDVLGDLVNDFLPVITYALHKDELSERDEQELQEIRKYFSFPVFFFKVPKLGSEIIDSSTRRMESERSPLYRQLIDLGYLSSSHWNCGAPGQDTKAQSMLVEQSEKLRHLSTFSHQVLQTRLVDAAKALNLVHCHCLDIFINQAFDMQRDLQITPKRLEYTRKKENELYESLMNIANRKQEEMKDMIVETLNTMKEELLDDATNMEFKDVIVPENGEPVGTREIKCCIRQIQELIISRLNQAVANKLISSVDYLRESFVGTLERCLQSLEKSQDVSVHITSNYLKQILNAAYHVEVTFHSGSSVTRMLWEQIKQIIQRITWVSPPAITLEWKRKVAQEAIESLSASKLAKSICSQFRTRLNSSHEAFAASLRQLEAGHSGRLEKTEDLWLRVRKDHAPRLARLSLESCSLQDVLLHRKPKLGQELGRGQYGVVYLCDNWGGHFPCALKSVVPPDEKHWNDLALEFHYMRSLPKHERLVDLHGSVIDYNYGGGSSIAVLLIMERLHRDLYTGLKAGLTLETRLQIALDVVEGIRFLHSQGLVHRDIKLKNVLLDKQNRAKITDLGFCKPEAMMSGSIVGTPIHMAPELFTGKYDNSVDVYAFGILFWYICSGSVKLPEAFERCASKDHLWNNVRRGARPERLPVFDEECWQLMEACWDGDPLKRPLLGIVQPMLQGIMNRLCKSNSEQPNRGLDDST

[15] = target: STE20/SPS1-related proline-alanine-rich protein kinase (Homo sapiens) (UniProt Q9UEW8); test: Inhibition of wild-type human partial length STK39 (P43 to I357 residues) expressed in HEK293 cells assessed as residual activity at 1000 nM after 30 mins by Kinomescan method relative to control; assay type: cell-based
[16] = target: Tyrosine-protein kinase Tec (Homo sapiens) (UniProt P42680); test: Inhibition of wild-type human partial length TEC (L341 to D620 residues) expressed in Escherichia coli BL21 assessed as residual activity at 1000 nM after 30 mins by Kinomescan method relative to control
[17] = target: Mast/stem cell growth factor receptor Kit (Homo sapiens) (UniProt P10721); test: Inhibition of wild-type human partial length KIT (I571 to D952 residues) expressed in Escherichia coli BL21 assessed as residual activity at 1000 nM after 30 mins by Kinomescan method relative to control
[18] = system: Phosphatidylinositol 4,5-bisphosphate 3-kinase catalytic subunit alpha isoform (Homo sapiens), P42336 [Q546K]; test: Inhibition of human partial length PIK3CA Q546K mutant (R108 to N1068 residues) expressed in HEK293 cells assessed as residual activity at 1000 nM after 30 mins by Kinomescan method relative to control; assay type: cell-based; how it was run: as §1
[19] = target: Serine/threonine-protein kinase PAK 5 (Homo sapiens) (UniProt Q9P286); test: Inhibition of wild-type human partial length PAK7 (Y400 to H719 residues) expressed in Escherichia coli BL21 assessed as residual activity at 1000 nM after 30 mins by Kinomescan method relative to control
Chain of Serine/threonine-protein kinase PAK 5 (Homo sapiens) (Q9P286 whole entry, looked up, the tested form may be a part): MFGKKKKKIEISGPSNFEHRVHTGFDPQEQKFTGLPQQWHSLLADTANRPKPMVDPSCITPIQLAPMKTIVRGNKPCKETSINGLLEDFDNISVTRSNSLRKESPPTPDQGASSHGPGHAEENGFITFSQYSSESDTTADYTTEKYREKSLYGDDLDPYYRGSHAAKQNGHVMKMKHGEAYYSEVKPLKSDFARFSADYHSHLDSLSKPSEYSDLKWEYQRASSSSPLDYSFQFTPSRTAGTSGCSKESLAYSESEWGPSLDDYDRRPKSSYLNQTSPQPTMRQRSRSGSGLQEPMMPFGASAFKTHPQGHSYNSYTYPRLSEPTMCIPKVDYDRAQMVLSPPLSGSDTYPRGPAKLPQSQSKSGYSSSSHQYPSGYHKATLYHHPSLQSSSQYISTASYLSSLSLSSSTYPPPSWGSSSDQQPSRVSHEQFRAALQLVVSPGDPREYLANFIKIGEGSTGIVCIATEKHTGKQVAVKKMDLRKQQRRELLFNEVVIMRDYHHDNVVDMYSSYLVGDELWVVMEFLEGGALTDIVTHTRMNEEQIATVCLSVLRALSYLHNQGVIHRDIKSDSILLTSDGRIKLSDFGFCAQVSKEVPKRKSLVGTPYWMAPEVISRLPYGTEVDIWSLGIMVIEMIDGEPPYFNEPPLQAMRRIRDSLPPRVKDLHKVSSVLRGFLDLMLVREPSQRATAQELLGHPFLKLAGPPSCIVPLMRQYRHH

[20] = target: Wee1-like protein kinase 2 (Homo sapiens) (UniProt P0C1S8); test: Inhibition of wild-type human partial length WEE2 (M204 to K492 residues) expressed in Escherichia coli BL21 assessed as residual activity at 1000 nM after 30 mins by Kinomescan method relative to control
[21] = target: Rhodopsin kinase GRK7 (Homo sapiens) (UniProt Q8WTQ7); test: Inhibition of wild-type human full length GRK7 (M1 to L553 residues) expressed in HEK293 cells assessed as residual activity at 1000 nM after 30 mins by Kinomescan method relative to control; assay type: cell-based; how it was run: as §2
Chain of Rhodopsin kinase GRK7 (Homo sapiens) (Q8WTQ7 whole entry, the tested form may be a part): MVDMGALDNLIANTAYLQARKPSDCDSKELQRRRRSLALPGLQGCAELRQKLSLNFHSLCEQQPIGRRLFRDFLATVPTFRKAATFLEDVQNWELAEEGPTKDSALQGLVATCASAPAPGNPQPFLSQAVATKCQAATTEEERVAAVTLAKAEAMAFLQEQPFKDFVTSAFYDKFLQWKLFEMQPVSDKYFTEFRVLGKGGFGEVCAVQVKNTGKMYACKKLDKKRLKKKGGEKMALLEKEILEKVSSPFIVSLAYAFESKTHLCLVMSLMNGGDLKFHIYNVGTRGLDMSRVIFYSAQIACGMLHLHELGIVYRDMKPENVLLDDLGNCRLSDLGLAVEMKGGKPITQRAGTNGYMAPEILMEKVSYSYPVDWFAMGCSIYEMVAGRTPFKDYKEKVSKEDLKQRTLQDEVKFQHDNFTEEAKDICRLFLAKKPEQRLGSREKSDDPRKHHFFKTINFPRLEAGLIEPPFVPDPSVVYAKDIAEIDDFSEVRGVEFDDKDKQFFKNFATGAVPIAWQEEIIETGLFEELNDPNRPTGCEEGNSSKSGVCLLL

With `COc1cc(OC)c(Cl)c(N2Cc3cnc(Nc4ccc(F)cc4)nc3N(C3CCN(C(=O)/C=C/CN(C)C)CC3)C2=O)c1Cl` as the compound, how does the Activity [1] read?
Its Activity is 5.6%.

And the Activity [2]?
The Activity was 100%.

And the Activity [3]?
Its Activity is 87%.

And the Activity [4]?
Its Activity is 100%.

What about the Activity [5] of the same compound?
Its Activity is 100%.

What about the Activity [6] of the same compound?
The Activity was 95%.

What about the Activity [7] of the same compound?
Its Activity is 100%.

What about the Activity [8] of the same compound?
Its Activity is 89%.

What about the Activity [9] of the same compound?
Its Activity is 87%.

And the Activity [10]?
The Activity was 100%.

And the Activity [11]?
Its Activity is 100%.

And the Activity [12]?
Its Activity is 100%.

And the Activity [13]?
Its Activity is 100%.

And the Activity [14]?
The Activity was 100%.

What about the Activity [15] of the same compound?
The Activity was 100%.

What about the Activity [16] of the same compound?
The Activity was 100%.

And the Activity [17]?
Its Activity is 19%.

What about the Activity [18] of the same compound?
The Activity was 98%.

What about the Activity [19] of the same compound?
Its Activity is 88%.

What about the Activity [20] of the same compound?
Its Activity is 99%.

And the Activity [21]?
Its Activity is 99%.
